Measured values reported in ChEMBL document CHEMBL1153729, “Structurally diverse limonoids from the fruits of Swietenia mahagoni” (2009).
Active and inactive are the calls of the source.

Tests used:
Pseudomonas aeruginosa = experiment: Antibacterial activity against Pseudomonas aeruginosa ATCC 14502 after 18 hrs; assay type: functional, organism-based
Procedure, shortened: (§1)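 Bacterial cells suspended in Mueller-Hinton broth at a final density of […]. Incubated aerobically with compounds in DMSO at 37 °C for 18 h, alongside DMSO-only blank cultures and an ofloxacin positive control. MIC taken as the lowest concentration giving complete inhibition of visible growth.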

Bacillus subtilis = experiment: Antibacterial activity against Bacillus subtilis ATCC 6633 after 18 hrs; assay type: functional, organism-based; procedure, shortened: as §1
Saccharomyces = experiment: Antifungal activity against Saccharomyces sake ATCC 26421 after 48 hrs; assay type: functional, organism-based
Procedure, shortened: (§2)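 Fungi grown in Sabouraud dextrose broth with compounds for 48 h at 37 °C. Blank cultures received a limited amount of DMSO. Amphotericin B, dissolved in DMSO, served as the positive control.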

Nannizzia gypsea = experiment: Antifungal activity against Microsporum gypseum ATCC 14683 after 48 hrs; assay type: functional, organism-based; procedure, shortened: as §2
Trichophyton rubrum = experiment: Antifungal activity against Trichophyton rubrum ATCC 10218 after 48 hrs; assay type: functional, organism-based; procedure, shortened: as §2
Candida albicans = experiment: Antifungal activity against Candida albicans ATCC 1600 after 48 hrs; assay type: functional, organism-based; procedure, shortened: as §2
Staphylococcus aureus = experiment: Antibacterial activity against Staphylococcus aureus ATCC 25923 after 18 hrs; assay type: functional, organism-based; procedure, shortened: as §1
[1] = test system: Staphylococcus epidermidis; experiment: Antibacterial activity against Staphylococcus epidermidis ATCC 12228 after 18 hrs; assay type: functional, organism-based; procedure, shortened: as §1
Kocuria rhizophila = experiment: Antibacterial activity against Micrococcus luteus ATCC 9341 after 18 hrs; assay type: functional; conditions: for Activity: DC2201; procedure, shortened: as §1
Escherichia coli = experiment: Antibacterial activity against Escherichia coli ATCC 25922 after 18 hrs; assay type: functional, organism-based; procedure, shortened: as §1
Shigella flexneri = experiment: Antibacterial activity against Shigella flexneri ATCC 12022 after 18 hrs; assay type: functional, organism-based; procedure, shortened: as §1

CC1(C)C(=O)C=C[C@]2(C)[C@H]3CC[C@@]4(C)[C@H](c5ccoc5)OC(=O)[C@H]5O[C@]54[C@]3(C)C(=O)C[C@@H]12
inactive: Activity (Pseudomonas aeruginosa) | Activity (Bacillus subtilis) | Activity (Saccharomyces) | Activity (Nannizzia gypsea) | Activity (Trichophyton rubrum) | Activity (Candida albicans) | Activity (Staphylococcus aureus) | Activity [1] | Activity (Kocuria rhizophila) | Activity (Escherichia coli) | Activity (Shigella flexneri)

COC(=O)C[C@H]1C(C)(C)[C@H](O)[C@@H]2C=C3[C@H]([C@H](OC(C)=O)C[C@]4(C)[C@H]3CC(=O)O[C@H]4c3ccoc3)[C@@]1(C)C2=O
inactive: Activity (Pseudomonas aeruginosa) | Activity (Bacillus subtilis) | Activity (Saccharomyces) | Activity (Nannizzia gypsea) | Activity (Trichophyton rubrum) | Activity (Candida albicans) | Activity (Staphylococcus aureus) | Activity [1] | Activity (Kocuria rhizophila) | Activity (Escherichia coli) | Activity (Shigella flexneri)

COC(=O)C[C@H]1C(C)(C)[C@H](OC(C)=O)[C@]2(O)C=C3C4=CC(=O)O[C@@H](c5ccoc5)[C@]4(C)CC[C@@H]3[C@@]1(C)C2=O
inactive: Activity (Pseudomonas aeruginosa) | Activity (Bacillus subtilis) | Activity (Saccharomyces) | Activity (Nannizzia gypsea) | Activity (Trichophyton rubrum) | Activity (Candida albicans) | Activity (Staphylococcus aureus) | Activity [1] | Activity (Kocuria rhizophila) | Activity (Escherichia coli) | Activity (Shigella flexneri)

CC(=O)O[C@H]1C[C@@H](OC(C)=O)C(C)(C)[C@@H]2C[C@@H](OC(C)=O)[C@]3(C)[C@H](CC[C@@]4(C)[C@H](c5ccoc5)OC(=O)[C@H]5O[C@@]534)[C@@]12C
inactive: Activity (Pseudomonas aeruginosa) | Activity (Bacillus subtilis) | Activity (Saccharomyces) | Activity (Nannizzia gypsea) | Activity (Trichophyton rubrum) | Activity (Candida albicans) | Activity (Staphylococcus aureus) | Activity [1] | Activity (Kocuria rhizophila) | Activity (Escherichia coli) | Activity (Shigella flexneri)

CC1COc2c(N3CCN(C)CC3)c(F)cc3c(=O)c(C(=O)O)cn1c23 (stereo not drawn) [OFLOXACIN]
1.56 µg/mL: MIC (Kocuria rhizophila; DC2201, 18 h)

COC(=O)C[C@H]1C(C)(C)C(=O)[C@@H]2CC3=C4CC(=O)O[C@@H](c5ccoc5)[C@]4(C)CC[C@@H]3[C@@]1(C)C2=O
inactive: Activity (Pseudomonas aeruginosa) | Activity (Bacillus subtilis) | Activity (Saccharomyces) | Activity (Nannizzia gypsea) | Activity (Trichophyton rubrum) | Activity (Candida albicans) | Activity (Staphylococcus aureus) | Activity [1] | Activity (Kocuria rhizophila) | Activity (Escherichia coli) | Activity (Shigella flexneri)

CC(=O)O[C@@H]1C[C@H](O)[C@]2(C)[C@H]3CC[C@@]4(C)[C@H](c5ccoc5)OC(=O)[C@H]5O[C@]54[C@]3(C)[C@H](OC(C)=O)C[C@H]2C1(C)C
inactive: Activity (Pseudomonas aeruginosa) | Activity (Bacillus subtilis) | Activity (Saccharomyces) | Activity (Nannizzia gypsea) | Activity (Trichophyton rubrum) | Activity (Candida albicans) | Activity (Staphylococcus aureus) | Activity [1] | Activity (Kocuria rhizophila) | Activity (Escherichia coli) | Activity (Shigella flexneri)

CC(=O)O[C@H]1C[C@@H](OC(C)=O)C(C)(C)[C@@H]2C[C@@H](O)[C@]3(C)[C@H](CC[C@@]4(C)[C@H](c5ccoc5)OC(=O)[C@H]5O[C@@]534)[C@@]12C
inactive: Activity (Pseudomonas aeruginosa) | Activity (Bacillus subtilis) | Activity (Saccharomyces) | Activity (Nannizzia gypsea) | Activity (Trichophyton rubrum) | Activity (Candida albicans) | Activity (Staphylococcus aureus) | Activity [1] | Activity (Kocuria rhizophila) | Activity (Escherichia coli) | Activity (Shigella flexneri)
